# Test results from ChEMBL document CHEMBL1152810, “Microwave synthesis and evaluation of phenacylhomoserine lactones as anticancer compounds that minimally activate quorum sensing pathways in Pseudomonas aeruginosa” (J Med Chem, 2009).
# Columns and labels:
# NCI-H630 [1] = test: Cytotoxicity against human NCI-H630 cells after 5 days by SRB assay; type: functional, cell-based; settings: NCI-H630, 120 h
# Outline: (§1)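 Cells grown in phenol-red-free RPMI-1640 with 10% dialyzed FBS and no antibiotics, at 37 °C and 5% CO₂. H630-1 was kept in 1 µM 5-FU until 1 week before use. Compounds were dried from EtOH (10× final) into wells, in duplicate or quadruplicate. Seeding per well: H630 2×10³, H630-1 4×10³, PC3 2×10³. After 5 days, cells were TCA-fixed, stained with 0.4% SRB, dye dissolved in Tris, OD570 read.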
# NCI-H630 [2] = test: Cytotoxicity against 5FU-resistant human NCI-H630 cells after 5 days by SRB assay; type: functional, cell-based; settings: NCI-H630, 120 h; outline: as §1
# PC-3 = test: Cytotoxicity against human PC3 cells after 5 days by SRB assay; type: functional, cell-based; settings: PC-3, 120 h; outline: as §1
# Pseudomonas aeruginosa [3] = test: Toxicity assessed as activation of quorum sensing signalling in Pseudomonas aeruginosa MW1 carrying (lasI-,rhlI-) pUM15 containing rsa::gfp fusion gene at 33 uM by LasR-dependent green fluorescence protein reporter assay; type: organism-based; settings: in vivo
# Pseudomonas aeruginosa [4] = test: Toxicity assessed as activation of quorum sensing signalling in Pseudomonas aeruginosa MW1 carrying (lasI-,rhlI-) pUM15 containing rsa::gfp fusion gene at 0.3 uM by LasR-dependent green fluorescence protein reporter assay; type: organism-based; settings: in vivo
smiles,measurement,setting,value
O=C(CCCCCCCCCCc1ccccc1)CC(=O)N[C@H]1CCOC1=O,IC50,NCI-H630 [1],23 µM
same,IC50,NCI-H630 [2],14 µM
same,IC50,PC-3,2 µM
same,Activity,Pseudomonas aeruginosa [3],Non-toxic
O=C(CCCCCc1ccccc1)N[C@H]1CCOC1=O,IC50,NCI-H630 [1],> 100 µM
same,IC50,NCI-H630 [2],> 100 µM
same,IC50,PC-3,> 100 µM
O=C(CCCCc1ccccc1)CC(=O)N[C@H]1CCOC1=O,IC50,NCI-H630 [1],> 100 µM
same,IC50,NCI-H630 [2],80 µM
same,IC50,PC-3,83 µM
O=C(CCCCCCCc1ccccc1)N[C@H]1CCOC1=O,IC50,NCI-H630 [1],> 100 µM
same,IC50,NCI-H630 [2],> 100 µM
same,IC50,PC-3,85 µM
O=C(CCCCCCCc1ccccc1)CC(=O)N[C@H]1CCOC1=O,IC50,NCI-H630 [1],42 µM
same,IC50,NCI-H630 [2],10 µM
same,IC50,PC-3,2 µM
O=C(CCCCCCCCCCCc1ccccc1)CC(=O)N[C@H]1CCOC1=O,IC50,NCI-H630 [1],33 µM
same,IC50,NCI-H630 [2],27 µM
same,IC50,PC-3,4 µM
same,Activity,Pseudomonas aeruginosa [3],Non-toxic
O=C(CCCCCCCCCc1ccccc1)CC(=O)N[C@@H]1CCOC1=O,IC50,NCI-H630 [1],> 100 µM
same,IC50,NCI-H630 [2],> 100 µM
same,IC50,PC-3,> 100 µM
O=C(CCCc1ccccc1)CC(=O)N[C@H]1CCOC1=O,IC50,NCI-H630 [1],> 100 µM
same,IC50,NCI-H630 [2],> 100 µM
same,IC50,PC-3,> 100 µM
O=C(CCc1ccccc1)CC(=O)N[C@H]1CCOC1=O,IC50,NCI-H630 [1],> 100 µM
same,IC50,NCI-H630 [2],> 100 µM
same,IC50,PC-3,> 100 µM
O=C(CCCCCCc1ccccc1)N[C@H]1CCOC1=O,IC50,NCI-H630 [1],> 100 µM
same,IC50,NCI-H630 [2],> 100 µM
same,IC50,PC-3,> 100 µM
O=C(CC(=O)N[C@H]1CCOC1=O)Cc1ccccc1,IC50,NCI-H630 [1],> 100 µM
same,IC50,NCI-H630 [2],> 100 µM
same,IC50,PC-3,> 100 µM
O=C(CCCCCCCCc1ccccc1)N[C@H]1CCOC1=O,IC50,NCI-H630 [1],> 100 µM
same,IC50,NCI-H630 [2],> 100 µM
same,IC50,PC-3,67 µM
O=C(CCCCCCc1ccccc1)CC(=O)N[C@H]1CCOC1=O,IC50,NCI-H630 [1],65 µM
same,IC50,NCI-H630 [2],27 µM
same,IC50,PC-3,9 µM
O=C(CCCc1ccccc1)N[C@H]1CCOC1=O,IC50,NCI-H630 [1],> 100 µM
same,IC50,NCI-H630 [2],> 100 µM
same,IC50,PC-3,> 100 µM
O=C(CCCCCCCCCc1ccccc1)N[C@H]1CCOC1=O,IC50,NCI-H630 [1],> 100 µM
same,IC50,NCI-H630 [2],> 100 µM
same,IC50,PC-3,75 µM
O=C(CCCCCc1ccccc1)CC(=O)N[C@H]1CCOC1=O,IC50,NCI-H630 [1],44 µM
same,IC50,NCI-H630 [2],24 µM
same,IC50,PC-3,9 µM
O=C(CCCCc1ccccc1)N[C@H]1CCOC1=O,IC50,NCI-H630 [1],> 100 µM
same,IC50,NCI-H630 [2],> 100 µM
same,IC50,PC-3,> 100 µM
O=C(Cc1ccccc1)N[C@H]1CCOC1=O,IC50,NCI-H630 [1],> 100 µM
same,IC50,NCI-H630 [2],> 100 µM
same,IC50,PC-3,> 100 µM
O=C(CCCCCCCCCCc1ccccc1)N[C@H]1CCOC1=O,IC50,NCI-H630 [1],70 µM
same,IC50,NCI-H630 [2],66 µM
same,IC50,PC-3,66 µM
O=C(CCCCCCCCc1ccccc1)CC(=O)N[C@H]1CCOC1=O,IC50,NCI-H630 [1],11 µM
same,IC50,NCI-H630 [2],10 µM
same,IC50,PC-3,4 µM
O=C(CCCCCCCCCc1ccccc1)CC(=O)N[C@H]1CCOC1=O,IC50,NCI-H630 [1],16 µM
same,IC50,NCI-H630 [2],13 µM
same,IC50,PC-3,4 µM
same,Activity,Pseudomonas aeruginosa [3],Non-toxic
CCCCCCCCCC(=O)CC(=O)N[C@H]1CCOC1=O,IC50,NCI-H630 [1],34 µM
same,IC50,NCI-H630 [2],12 µM
same,IC50,PC-3,5 µM
same,Activity,Pseudomonas aeruginosa [4],Toxic
O=C(CCCCCCCCCCCc1ccccc1)N[C@H]1CCOC1=O,IC50,NCI-H630 [1],> 100 µM
same,IC50,NCI-H630 [2],> 100 µM
same,IC50,PC-3,> 100 µM
O=C(CC(=O)c1ccccc1)N[C@H]1CCOC1=O,IC50,NCI-H630 [1],> 100 µM
same,IC50,NCI-H630 [2],> 100 µM
same,IC50,PC-3,> 100 µM
O=C(CCc1ccccc1)N[C@H]1CCOC1=O,IC50,NCI-H630 [1],> 100 µM
same,IC50,NCI-H630 [2],> 100 µM
same,IC50,PC-3,> 100 µM
